PubChem BioAssay
The source made the active and inactive calls.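 Rule for the calls: active = current rise at least 3 SD above the untreated control mean in each of two repeat wells; inactive = the rest.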

Each compound was assayed against Potassium voltage-gated channel subfamily KQT member 1 (Homo sapiens) (UniProt P51787) (assay: KCNQ1 channel current potentiators, confirmation, orthogonal assay for KCNQ1 potentiator project, IonWorks patch clamp, KCNQ1-CHO cells (AID 493184;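 for current potentiation: percent change of the same well's current before compound addition so 0% = no change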)). Details: automated patch clamp current, at 10 µM; hits give high values.
Potassium voltage-gated channel subfamily KQT member 1 (Homo sapiens), sequence (P51787 whole entry, looked up): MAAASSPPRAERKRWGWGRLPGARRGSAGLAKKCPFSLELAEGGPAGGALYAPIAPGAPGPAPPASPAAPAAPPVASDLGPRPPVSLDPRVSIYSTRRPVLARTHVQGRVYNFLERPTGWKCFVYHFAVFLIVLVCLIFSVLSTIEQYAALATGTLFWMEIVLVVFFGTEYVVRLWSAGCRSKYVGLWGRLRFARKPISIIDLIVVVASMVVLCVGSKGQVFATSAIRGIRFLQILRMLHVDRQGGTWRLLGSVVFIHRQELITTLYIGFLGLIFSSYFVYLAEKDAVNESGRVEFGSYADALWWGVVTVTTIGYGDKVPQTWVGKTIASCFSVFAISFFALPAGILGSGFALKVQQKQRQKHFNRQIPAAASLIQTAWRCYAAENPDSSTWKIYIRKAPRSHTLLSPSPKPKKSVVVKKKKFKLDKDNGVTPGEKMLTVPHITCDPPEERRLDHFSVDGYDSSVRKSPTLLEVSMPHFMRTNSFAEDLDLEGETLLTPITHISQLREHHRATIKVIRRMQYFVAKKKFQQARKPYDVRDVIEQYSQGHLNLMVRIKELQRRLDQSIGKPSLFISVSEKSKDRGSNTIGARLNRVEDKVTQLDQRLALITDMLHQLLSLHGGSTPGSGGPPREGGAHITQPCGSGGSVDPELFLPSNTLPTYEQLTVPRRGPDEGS
Summary of the method: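 Test system: KCNQ1-expressing CHO cells. Medium: pH 7.4 external bath. Probe or stimulus: voltage step from -90 mV holding to +40 mV, 2,000 ms. Compound: 10 µM final, single point. Detection: automated perforated-patch electrophysiology. Read-out: percent current increase versus pre-compound level. Repeats: two replicates.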
For Cc1cc(SCNC(=O)c2ccccc2)ncn1, the outcome was “inactive”.
With c1ccc2c(c1)OCC(CNc1ncnc3nc[nH]c13)O2 (centres undefined) the outcome was “inactive”.
CCN(C(=O)COC(=O)c1ccccc1Nc1cccc(C)c1C)C1CCS(=O)(=O)C1 (centres undefined) was tested, and the outcome was “inactive”.
In the case of CCOC(=O)Cc1csc(NC(=S)NC(=O)C(C)(C)C)n1, the outcome is reported as “inactive”.
For C/C(=N\NC(=S)Nc1cccc(C)c1)c1cc2ccccc2o1, the outcome was “inactive”.
For CC(=O)/C=C1/C(=O)Nc2ccccc21, the outcome was “inactive”.
With CC(=O)N1CCN=C1SCc1ccc(F)cc1 the outcome was “inactive”.
CNC(C)C#Cc1ccc2sc3cccc(OC)c3c(=O)c2c1 (centres undefined) was tested, and the outcome was “inactive”.
CCOC(=O)c1c(C)[nH]c(=S)c(C#N)c1-c1ccc(Cl)cc1 was tested, and the outcome was “inactive”.
With COc1cc(S(=O)(=O)Nc2cccnc2)ccc1Cl the outcome was “inactive”.
For CCN(CC)S(=O)(=O)c1cccc(C(=O)N[C@H](C(=O)NNC(=O)c2ccccc2)C(C)C)c1, the outcome was “inactive”.
For S=c1[nH]nc(CSc2nc3ccccc3s2)n1C1CCCCC1, the outcome was “inactive”.
Cc1ccc(CN2C(=O)CC(Nc3ccc(N4CCOCC4)cc3)C2=O)cc1 (centres undefined) was tested, and the outcome was “inactive”.
With COc1ccc2nc(N=Nc3ccc(O)c4ccccc34)sc2c1 the outcome was “inactive”.
With CCOC(=O)NC(=S)Nc1ccc(C(C)(C)C)cc1 the outcome was “inactive”.
With S=c1nc(C2CC2)[nH]c2ccccc12 the outcome was “inactive”.
With Cc1nc2ccccn2c1C(=O)N/N=C/c1ccccc1 the outcome was “inactive”.
In the case of Nc1ccccc1OCCOCCOc1ccccc1N, the outcome is reported as “inactive”.
In the case of CCN(CC)CCn1c(OC)cc(=O)[nH]c1=O, the outcome is reported as “inactive”.
CC(C)(C)c1ccc2c(c1)OC(C(=O)N/N=C\c1ccccn1)CO2 (centres undefined) was tested, and the outcome was “inactive”.
For Cc1cccc(CC2CC(=O)N(c3ccc(C)cc3Br)C2=O)c1 (centres undefined), the outcome was “inactive”.
In the case of O=C(CSc1nc2cc(Cl)ccc2s1)c1cc2ccccc2o1, the outcome is reported as “inactive”.
With Cc1ccc(C)c(SCC(=O)NC(=O)Nc2ccc3c(c2)OCCO3)c1 the outcome was “inactive”.
In the case of NC(N)=N/N=C/c1ccccc1OC(F)F, the outcome is reported as “inactive”.
For O=C(CCOc1ccccc1)Nc1ccnn1C1CCN(Cc2ccc(CO)o2)CC1, the outcome was “inactive”.
CC(=O)N[C@H]1[C@H](OC2CCCCC2)O[C@H](COC(C)=O)[C@@H](OC(C)=O)[C@@H]1OC(C)=O was tested, and the outcome was “inactive”.
For CCOc1ccccc1C1c2[nH]c3ccccc3c2C[C@H]2C(=O)N(C3CC3)CC(=O)N12 (some centres undefined), the current potentiation was 22.3% (active).
For Cc1ccc(C)c(NC(=S)NNC(=O)c2cc3c(s2)CCC(C)C3)c1 (centres undefined), the outcome was “inactive”.
For COc1ccccc1C(=O)NNC(=O)C(=O)NC1CCCCC1, the outcome was “inactive”.
In the case of COc1ccc(-c2oc3ccccc3c(=O)c2OC(C)=O)cc1, the outcome is reported as “inactive”.
For COC(=O)COc1ccc(-c2ccccc2)cc1C=O, the outcome was “inactive”.
For CCOC(=O)c1cc2c(=O)n3ccccc3nc2n(CCCOC)c1=NC(=O)c1ccncc1, the outcome was “inactive”.
COc1ccc(CCN(C)C(=O)CSc2nnc(-c3ccco3)o2)cc1OC was tested, and the outcome was “inactive”.
With CCC(C)n1c(=S)[nH]c2c(sc3ccc([N+](=O)[O-])cc32)c1=O (centres undefined) the outcome was “inactive”.
With S=c1[nH]cc(Cc2ccccc2)s1 the outcome was “inactive”.
CCOC(=O)Cn1c(=S)[nH]c2c(oc3ccc(Cl)cc32)c1=O was tested, and the outcome was “inactive”.
In the case of CCC(O)(CC)C(=O)NN(C(=O)CCl)c1ccccc1, the outcome is reported as “inactive”.
With CCOc1ccc(-n2cc(-c3ccccc3)c3c(=S)nc[nH]c32)cc1 the outcome was “inactive”.
For CC1CCN(c2ncnc3ccccc23)CC1, the outcome was “inactive”.
